# Assay results reported in ChEMBL document CHEMBL1136989, “Targeting human gastrointestinal stromal tumor cells with a quadruplex-binding small molecule” (J Med Chem, 2009).
# Activity calls are given as the source filed them. The calls are words filed in the database; no cut-off is given here.
# Key:
# [1] = system: Nucleic Acid; assay: Stabilization of human G4-telomeric quadruplex assessed as melting temperature by FRET assay; type: nucleic-acid assay
# Procedure, shortened: (§1)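 FRET melting of FAM/TAMRA dual-labelled oligonucleotides, annealed at 90°C in 60 mM K+ cacodylate buffer pH 7.4. Final conditions: 200 nM DNA and 500 nM ligand. Fluorescence read at 0.5°C steps from 30 to 100°C, ramping 1°C/min, with excitation 450–495 nm and emission 515–545 nm. Tm taken as the derivative maximum; ΔTm given relative to ligand-free control.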
# [2] = system: Nucleic Acid; assay: Stabilization of synthetic duplex DNA assessed as melting temperature by FRET assay; type: nucleic-acid assay; procedure, shortened: as §1
# [3] = system: Nucleic Acid; assay: Stabilization of human G4-KIT1 DNA quadruplex assessed as melting temperature by FRET assay; type: nucleic-acid assay; procedure, shortened: as §1
# [4] = system: Nucleic Acid; assay: Stabilization of human G4-KIT2 DNA quadruplex assessed as melting temperature by FRET assay; type: nucleic-acid assay; procedure, shortened: as §1
# [5] = Antiproliferative activity against human GIST882 cells after 96 hrs by SRB assay; type: functional, cell-based; conditions: GIST882, 96 h
# Procedure, shortened: (§2)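 Sulforhodamine B assay after 96 hr continuous drug exposure; IC50 in μM taken as the mean of triplicate experiments. GIST882 cells were kept in RPMI 1640 with 15% FBS. HT-29 and MCF-7 were kept in DMEM with 10% FBS, and HGC-27 in MEM with 10% FBS.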
# [6] = system: HGC-27; assay: Antiproliferative activity against human HGC27 cells after 96 hrs by SRB assay; type: functional, cell-based; conditions: HGC-27, 96 h; procedure, shortened: as §2
# [7] = system: HT-29; assay: Antiproliferative activity against human HT-29 cells after 96 hrs by SRB assay; type: functional, cell-based; conditions: HT-29, 96 h; procedure, shortened: as §2
# [8] = system: MCF7; assay: Antiproliferative activity against human MCF7 cells after 96 hrs by SRB assay; type: functional, cell-based; conditions: MCF7, 96 h; procedure, shortened: as §2
# [9] = molecular target: Mast/stem cell growth factor receptor Kit (Homo sapiens) (UniProt P10721); assay: Reduction in KIT mRNA expression in human GIST882 cells after 24 hrs; type: functional, cell-based
# Sequence of Mast/stem cell growth factor receptor Kit (Homo sapiens) (P10721 whole entry): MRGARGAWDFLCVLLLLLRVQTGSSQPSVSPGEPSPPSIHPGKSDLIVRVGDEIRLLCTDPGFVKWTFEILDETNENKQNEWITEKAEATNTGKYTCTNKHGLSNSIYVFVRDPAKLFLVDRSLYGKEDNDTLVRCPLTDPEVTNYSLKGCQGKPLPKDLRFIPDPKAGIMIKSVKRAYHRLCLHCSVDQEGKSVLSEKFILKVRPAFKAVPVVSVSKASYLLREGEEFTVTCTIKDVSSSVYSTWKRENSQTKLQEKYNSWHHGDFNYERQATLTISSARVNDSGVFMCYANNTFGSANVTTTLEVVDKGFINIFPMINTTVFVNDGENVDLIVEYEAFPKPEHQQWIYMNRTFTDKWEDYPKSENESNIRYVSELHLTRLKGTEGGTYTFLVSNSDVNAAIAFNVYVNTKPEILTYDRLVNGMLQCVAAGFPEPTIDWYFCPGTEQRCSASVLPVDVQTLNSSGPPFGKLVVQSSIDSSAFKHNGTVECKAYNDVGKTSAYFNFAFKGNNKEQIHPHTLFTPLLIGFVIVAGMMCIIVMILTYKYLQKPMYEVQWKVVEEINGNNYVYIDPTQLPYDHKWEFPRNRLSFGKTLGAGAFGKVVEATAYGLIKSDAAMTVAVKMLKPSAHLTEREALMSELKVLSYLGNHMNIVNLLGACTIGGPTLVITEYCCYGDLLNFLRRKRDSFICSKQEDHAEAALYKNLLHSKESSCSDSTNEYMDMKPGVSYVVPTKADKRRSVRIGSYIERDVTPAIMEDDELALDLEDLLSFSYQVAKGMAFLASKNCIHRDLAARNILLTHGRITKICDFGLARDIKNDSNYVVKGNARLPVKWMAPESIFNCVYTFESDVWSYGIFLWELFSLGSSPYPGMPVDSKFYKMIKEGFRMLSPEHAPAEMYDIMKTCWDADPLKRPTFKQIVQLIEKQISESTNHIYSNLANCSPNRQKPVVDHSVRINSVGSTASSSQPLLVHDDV
# Procedure, shortened: (§3)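 GIST882 cells (1×10^6) exposed to drug for 24 hr. Total RNA extracted, and 250 ng used for one-step RT-PCR of KIT, MYC, hTERT and N-RAS. Band levels normalized to GAPDH and to untreated control.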
# [10] = molecular target: Mast/stem cell growth factor receptor Kit (Homo sapiens) (UniProt P10721); assay: Reduction in KIT protein expression in human GIST882 cells after 24 hrs by Western blot; type: functional, cell-based
# Procedure, shortened: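 GIST882 cells (RPMI 1640 + 15% FBS) exposed 24 hr to 0.5 or 1 µM test compound, or imatinib at 5 and 10 µM. Lysates protein-quantified by Bradford, then electrophoresed and immunoblotted for total KIT, with actin blot as loading control; vehicle-treated cells as reference.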
# [11] = Cytotoxicity against human GIST48 cells assessed as effect on cell viability after 3 to 6 days by luciferase based luminescence assay; type: functional
# Procedure, shortened: (§4)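 CellTiter-Glo luciferase/ATP luminescence viability read-out. Cells plated at 10,000–30,000 per well and grown overnight in serum-containing medium, then dosed for 3 to 6 days alongside a water-solvent control. Signal normalized to control; each point in triplicate. GIST882, GISTT1 and LMS04 were grown in RPMI 1640 with 15% FBS. GIST48 and GIST48B were grown in F10 with 15% FBS, mito+ serum extender and bovine pituitary extract.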
# [12] = system: GIST882; assay: Cytotoxicity against human GIST882 cells assessed as effect on cell viability after 3 to 6 days by luciferase based luminescence assay; type: functional; procedure, shortened: as §4
# [13] = system: GISTT1; assay: Cytotoxicity against human GISTT1 cells assessed as effect on cell viability after 3 to 6 days by luciferase based luminescence assay; type: functional; procedure, shortened: as §4
# [14] = system: GIST48B; assay: Cytotoxicity against human GIST48B cells assessed as effect on cell viability after 3 to 6 days by luciferase based luminescence assay; type: functional; procedure, shortened: as §4
# [15] = organism: Homo sapiens; assay: Cytotoxicity against human LMSO4 cells assessed as effect on cell viability after 3 to 6 days by luciferase based luminescence assay; type: functional; procedure, shortened: as §4
# [16] = molecular target: Mast/stem cell growth factor receptor Kit (Homo sapiens) (UniProt P10721); assay: Reduction in KIT mRNA expression in human GIST882 cells at 1 uM after 24 hrs relative to GAPDH level; type: functional, cell-based; set-up: scale not given: the % may be the effect or the level left; procedure, shortened: as §3
# [17] = Reduction in MYC mRNA expression in human GIST882 cells after 24 hrs; type: functional, cell-based; set-up: scale not given: the % may be the effect or the level left; procedure, shortened: as §3
# [18] = Reduction in N-RAS mRNA expression in human GIST882 cells after 24 hrs; type: functional, cell-based; procedure, shortened: as §3
# [19] = Reduction in telomerase mRNA expression in human GIST882 cells after 24 hrs; type: functional, cell-based; procedure, shortened: as §3
# [20] = molecular target: Mast/stem cell growth factor receptor Kit (Homo sapiens) (UniProt P10721); assay: Reduction in KIT protein expression in human GIST882 cells at 1 uM after 24 hrs by Western blot; type: functional, cell-based
# Procedure, shortened: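 GIST882 cells treated for 24 hr, compound at 0.5 or 1 μM and imatinib at 5 or 10 μM. Lysate protein measured by Bradford, then electrophoresis and immunoblotting for total KIT with an actin loading control.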
# [21] = molecular target: Telomerase reverse transcriptase (Homo sapiens) (UniProt O14746); assay: Inhibition of telomerase in human GIST882 cells at 0.5 uM by TRAP-LIG assay; type: cell-based
# Sequence of Telomerase reverse transcriptase (Homo sapiens) (O14746 whole entry): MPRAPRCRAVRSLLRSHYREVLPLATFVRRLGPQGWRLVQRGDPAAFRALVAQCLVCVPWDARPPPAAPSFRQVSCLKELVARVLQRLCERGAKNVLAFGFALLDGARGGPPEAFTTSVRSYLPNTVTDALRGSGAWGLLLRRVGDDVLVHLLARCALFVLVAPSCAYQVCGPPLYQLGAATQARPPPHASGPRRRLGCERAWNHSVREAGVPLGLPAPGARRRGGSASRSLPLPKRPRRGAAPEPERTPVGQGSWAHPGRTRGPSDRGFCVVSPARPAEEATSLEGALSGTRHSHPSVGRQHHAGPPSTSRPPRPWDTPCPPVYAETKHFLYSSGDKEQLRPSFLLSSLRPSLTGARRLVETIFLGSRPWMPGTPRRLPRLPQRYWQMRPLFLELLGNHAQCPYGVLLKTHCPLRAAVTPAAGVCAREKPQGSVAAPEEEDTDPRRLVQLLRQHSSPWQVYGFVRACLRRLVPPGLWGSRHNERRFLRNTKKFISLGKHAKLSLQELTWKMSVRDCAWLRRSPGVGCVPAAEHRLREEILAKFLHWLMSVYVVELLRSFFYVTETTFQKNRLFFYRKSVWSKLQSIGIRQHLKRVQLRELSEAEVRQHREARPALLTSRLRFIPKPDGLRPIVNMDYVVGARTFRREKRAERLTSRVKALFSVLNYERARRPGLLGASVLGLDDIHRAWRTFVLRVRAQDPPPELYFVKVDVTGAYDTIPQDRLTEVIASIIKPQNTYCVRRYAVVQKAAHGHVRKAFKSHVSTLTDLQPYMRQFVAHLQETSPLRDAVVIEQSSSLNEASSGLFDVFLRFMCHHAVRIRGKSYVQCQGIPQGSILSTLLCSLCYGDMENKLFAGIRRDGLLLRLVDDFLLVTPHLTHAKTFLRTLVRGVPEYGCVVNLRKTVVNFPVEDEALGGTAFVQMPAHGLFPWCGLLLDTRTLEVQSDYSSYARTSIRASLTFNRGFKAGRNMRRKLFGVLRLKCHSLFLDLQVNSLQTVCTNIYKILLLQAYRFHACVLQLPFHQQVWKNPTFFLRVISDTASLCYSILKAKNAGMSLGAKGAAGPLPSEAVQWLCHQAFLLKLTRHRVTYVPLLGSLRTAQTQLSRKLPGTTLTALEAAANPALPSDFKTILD
# Procedure, shortened: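 TRAP-LIG assay on GIST882 cells treated for one week. Cell protein extract in CHAPS lysis buffer was elongated with TS primer in TRAP buffer at 30°C for 10 min, then purified. A second PCR with ACX/TS primers ran 35 cycles. Products were run on 12% PAGE and stained with SYBR green. Ladder intensity was normalized to an untreated-protein positive control after negative-control background subtraction.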
# [22] = system: GIST882; assay: Antiproliferative activity against human GIST882 cells at 0.1 uM after 2 weeks; type: functional, cell-based
# Procedure, shortened: (§5)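 Long-term proliferation of GIST882 cells under continuous exposure for three weeks at 0.1, 0.25 or 0.5 μM. Growth followed as cumulative population doublings relative to an untreated control arm.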
# [23] = system: GIST882; assay: Antiproliferative activity against human GIST882 cells at 0.25 uM after 1 week; type: functional, cell-based; procedure, shortened: as §5
# [24] = system: GIST882; assay: Antiproliferative activity against human GIST882 cells at 0.5 uM after 1 week; type: functional, cell-based; procedure, shortened: as §5
# [25] = system: GIST882; assay: Cytotoxicity against human GIST882 cells assessed as growth inhibition at 0.25 uM after 1 week; type: functional, cell-based; procedure, shortened: as §5
# [26] = system: GIST882; assay: Cytotoxicity against human GIST882 cells assessed as growth inhibition at 0.5 uM after 1 week; type: functional, cell-based; procedure, shortened: as §5
SMILES,ΔTm [1] [°C],ΔTm [2] [°C],ΔTm [3] [°C],ΔTm [4] [°C],IC50 [5] [nM],IC50 [6] [nM],IC50 [7] [nM],IC50 [8] [nM],Activity [9],Activity [10],IC50 [11] [nM],also measured
CN(C)c1ccc(Nc2c3ccc(NC(=O)CCN4CCCC4)cc3nc3cc(NC(=O)CCN4CCCC4)ccc23)cc1,21.6,7.2,6.5,18.5,> 25000,2600,2700,2200,inactive,inactive,,
C[n+]1ccc(-c2c3nc(c(-c4cc[n+](C)cc4)c4ccc([nH]4)c(-c4cc[n+](C)cc4)c4ccc([nH]4)c(-c4cc[n+](C)cc4)c4nc2C=C4)C=C3)cc1 [TMPYP4],27.8,8.7,11.1,21.6,13200,2700,4500,6100,inactive,inactive,,
Cc1ccc(NC(=O)c2ccc(CN3CCN(C)CC3)cc2)cc1Nc1nccc(-c2cccnc2)n1 [IMATINIB],0.2,0.1,0.2,0.2,1700,2400,60,11500,inactive,,18700,
O=C1c2cc(NCCN3CCCC3)c3c4c(cc(NCCN5CCCC5)c(c24)C(=O)N1CCN1CCCC1)C(=O)N(CCN1CCCC1)C3=O,28.7,5.7,11.2,29,1600,40,30,20,Dose-dependent effect,,500,Activity [12]: Active; Activity [13]: Active; Activity [14]: inactive; Activity [15]: inactive; Activity [16]: 90%; Activity [17]: 25%; Activity [18]: inactive; Activity [19]: Active; Activity [20]: Active; Activity [21]: Active; Activity [22]: Active; Activity [23]: Active; Activity [24]: Active; Activity [25]: Active; Activity [26]: Active
